Screens deposited in PubChem by several laboratories.
MPTP block: inhibitors of mitochondrial permeability transition pore. isolated mouse mitochondria, Ca2+ swelling absorbance, 30 min. inhibition, % at 10 µM. actives 1.4% (n = 360,000). AID 602449;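 active = inhibition of 50% or more, scaled per plate between neutral and stimulator controls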;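 also: 0% = DMSO wells given calcium and 100% = 1 mM EGTA wells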
697 NFkB inh: inhibitors of the PMA/ionomycin-induced NF-kB reporter in 697 B cells; 697 B-cell NF-kB luciferase reporter, 16 h; inhibition, % at 4 µM; actives 0.33% (n = 330,000); AID 435022; in the data active = inhibition above about 35%
NR2E3 ag-1: human photoreceptor-specific nuclear receptor agonism | Q9Y5X4 | CHO-S Gal4-NCOR/VP16-NR2E3 two-hybrid, luciferase | inhibition of corepressor binding, % at 3.98 µM | actives 0.35% (n = 360,000) | AID 602229;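 active = inhibition above the mean of all tested compounds plus 3 SD, cut at about 70% in these data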;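 also: 0% = DMSO with NR2E3 transfected cells and 100% = cells lacking NR2E3 construct; higher means lower luciferase signal from less NR2E3 corepressor binding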
Target sequence (Q9Y5X4 whole entry, looked up, the tested form may be a part): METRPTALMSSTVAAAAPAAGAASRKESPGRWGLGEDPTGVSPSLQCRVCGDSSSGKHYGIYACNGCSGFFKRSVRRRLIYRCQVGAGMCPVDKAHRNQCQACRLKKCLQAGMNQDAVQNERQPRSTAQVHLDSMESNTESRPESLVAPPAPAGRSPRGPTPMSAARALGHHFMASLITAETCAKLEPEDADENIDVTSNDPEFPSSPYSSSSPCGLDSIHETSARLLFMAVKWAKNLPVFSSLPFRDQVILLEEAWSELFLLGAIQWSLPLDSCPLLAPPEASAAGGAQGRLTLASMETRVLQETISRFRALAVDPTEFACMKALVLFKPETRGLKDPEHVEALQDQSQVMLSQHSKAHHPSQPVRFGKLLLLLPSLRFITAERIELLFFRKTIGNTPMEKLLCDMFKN
aDG glyco act: increases alpha dystroglycan glycosylation; Pro5-aDG cells, alpha-DG glycosylation AlphaScreen (IIH6); 0% Pro5, 100% B10-LARGE cell signal; AID 624168; actives 0.22% (n = 360,000); activation, % at 10 µM;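 active = activation of at least 8% versus controls, or a plate z-score of at least 8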;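 also: Pro5 are CHO cells carrying HIG-tagged alpha-DG that lacks glycosylation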
NR2E3 ag-2: agonists of human nuclear receptor NR2E3; GST-NR2E3/biotin-RetCOR TR-FRET, 1536-well; actives 0.12% (n = 320,000); Q9Y5X4; inhibition of corepressor binding, % at 4.78 µM;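 active = percent inhibition above the cutoff of mean plus 3 SD of all tested compounds, set per screening campaign, cut at about 20% in these data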;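 also: 0% = DMSO wells and 100% = biotin wells as full block of FRET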
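system = GST-tagged NR2E3 plus biotinylated RetCOR corepressor | input = 1.35 nM GST-NR2E3 | also added = 7 nM biotin-RetCOR | schedule = 5 h incubation at 4 °C | measured by = TR-FRET with europium anti-GST and streptavidin-D2, 340 nm excitation | read-out = percent loss of FRET ratio relative to control wells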
Jurkat NFkB inh: lowers PMA/ionomycin-induced NF-kB signal in Jurkat cells; PMA/ionomycin-induced NF-kB luciferase reporter, luminescence; inhibition, % at 4 µM; actives 0.53% (n = 330,000); in the data active = inhibition above about 50%
Jurkat NFkB conf: inhibitors of the PMA/ionomycin-induced NF-kB reporter in Jurkat cells, retest | shares compounds with Jurkat NFkB inh | Jurkat NF-kB luciferase, 16 h | actives 27% (n = 2,700) | inhibition, % at 4 µM;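 active = inhibition reaching about 45% at 4 µM in either replicate, limit read from the data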;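 also: plate controls were PMA/ionomycin stimulated DMSO wells for no effect and unstimulated DMSO wells for full effect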
* hit, by the source's call; / = no result given. A selection: hits, their analogues and other compounds. The true share with any hit is near 2.4%.

SMILES	MPTP block	697 NFkB inh	NR2E3 ag-1	aDG glyco act	NR2E3 ag-2	Jurkat NFkB inh	Jurkat NFkB conf
O=C(Cn1cnc2c(NCc3ccccc3)ncnc21)N1CCN(c2ccccn2)CC1	-1	14	-14	0	/	/	/
Cc1cccn2c(=O)c3cc(C(=O)NC4CCCC4)n(C)c3nc12	-1	-24	15	0	2	51*	13
Cc1ccc(NCCC(=O)c2cccs2)cc1C	2	-124	-59	0	2	-180	-7
O=C(N/N=C/c1ccc(Sc2nc3ccccc3s2)c([N+](=O)[O-])c1)c1ccccn1	1	6	-13	1	3	69*	21
O=C(Cc1cccs1)NCCc1ccc(Cl)cc1	-1	5	-14	0	-3	7	/
Cc1cccc(C)c1NC(=O)CN(C)C(=O)c1cccc(S(=O)(=O)N2CCN(c3ccccc3)CC2)c1	0	6	24	0	3	2	/
O=c1c2ccccc2c(-c2ccccc2)nn1-c1cc(Cl)cc(Cl)c1	0	-2	3	0	1	11	/
Cc1ccc(C(=O)c2cc([N+](=O)[O-])ccc2N2CCOCC2)c(C)c1	5	22	32	-1	0	55*	50*
CS(=O)c1nc(-c2ccc(Br)cc2)cc(-c2ccccc2)c1C#N (stereo not given)	3	-188	8	0	4	93*	91*
COc1ccc(CCNC(=O)C2CCN(S(=O)(=O)c3ccc(C)cc3)CC2)cc1OC	1	11	13	0	/	2	/
COc1ccc(C(=O)Nc2ccccc2C(=O)N/N=C/c2ccncc2)cc1OC	-1	-45	-33	0	6	-52	/
COc1ccc(NC(=O)C(=O)NCC2CCCN2S(=O)(=O)c2cccs2)cc1 (stereo not given)	0	-4	-42	0	-1	65*	54*
O=C(CSc1nnnn1C1CCCCC1)Nc1ccccc1F	0	12	5	0	0	8	/
Cc1ccc(C(=O)Nc2cc3ccccc3oc2=O)cc1	-1	1	-123	0	0	79*	77*
Cc1ccc(S(=O)(=O)N2[C@@H](c3ccc4c(c3)OCO4)C(C(=O)O)=C[C@H]2CC2CCCC2)cc1	1	-2	-2	0	/	5	/
Cc1ccccc1NC(=S)NCc1ccc(Cl)cc1	8	4	-31	0	1	4	/
O=C(NS(=O)(=O)NC1CCCCC1)C1=C(N2CCCC2)COC1=O	0	10	1	0	/	4	/
CCc1ccc(/C=N/NC(=O)c2cc(-c3ccncc3)nc3ccccc23)s1	0	-75	-31	0	-1	63*	50*
Fc1ccc2c(Cl)c(-c3nnc(-c4cccs4)o3)sc2c1	2	-238	-75	0	0	-163	-91
O=C(c1ccoc1)N1CCC2(CC1)Oc1ccc(Cl)cc1C(=O)C21CC(c2ccc(Cl)cc2)=NO1 (stereo not given)	2	1	23	1	-1	6	/
O=C(Oc1ccc(-c2cnc3ccccc3n2)cc1)c1ccco1	5	-154	-96	0	1	-162	-82
CSc1nc2ccccc2cc1/C=C(\C#N)c1cccc(Cl)c1	3	-34	-29	0	6	54*	3
C[C@@H]1CC[C@@]2(O[C@@H](CCO)C[C@@H](O)[C@@H]2O)O1	1	6	-45	0	2	9	/
NC(=O)c1cc(C(=O)Cc2ccc(Cl)cc2)c[nH]1	0	-7	-39	0	2	-22	/
CC/C(=N\NC(=S)Nc1ccc(OC)cc1)c1ccc(OC(F)F)cc1	-6	-27	-16	0	0	-9	/
O=C(NNC(=O)C12CC3CC(CC(Cl)(C3)C1)C2)c1csc(N2CCOCC2)n1	0	-7	11	0	-4	-3	/
Cc1ccc(S(=O)(=O)N2CCCCC2CCNC(=O)C(=O)NCc2ccco2)cc1 (stereo not given)	0	-12	-11	0	-1	41	/
Oc1ccc(C[C@H]2CNC(=S)N2CC2CCCN2C[C@H](Cc2ccccc2)N2C[C@H](Cc3ccc(O)cc3)N(CCc3ccccc3)C2=S)cc1 (stereo not given in full)	1	/	-53	0	/	/	/
Cc1noc(C)c1COc1ccc(CC(=O)NCc2ccccc2)cc1	-2	-58	8	0	2	62*	47
